Type in all cases: functional, cell-based
The test system of one assay is HL-60. The assay is described as follows: Cytotoxicity against human HL60 cells after 48 hrs by MTT assay. Put shortly: (§1)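 Cells grown in RPMI1640 or DMEM with 10% FBS at 37 °C under 5% CO2. Adherent lines (A-549, MCF-7, SMMC-7721, SW480) were allowed 12 h to attach before dosing. Suspension HL-60 cells were seeded just before dosing at an initial 1 × 10^5 cells/mL. Compounds in DMSO at 0.0625, 0.32, 1.6, 8 and 40 μmol, in triplicate, for 48 h. MTT read-out. Cisplatin and vinorelbine were the positive controls.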
In general terms: Formazan colour is commonly taken as a measure of viable cells.

The test system of another assay is MCF7. The assay is described as follows: Cytotoxicity against human MCF7 cells after 48 hrs by MTT assay. The procedure, abridged: as §1
A further assay concerns SW480. The assay is described as follows: Cytotoxicity against human SW480 cells after 48 hrs by MTT assay. Put shortly:
as §1

Another assay concerns SMMC-7721. The assay is described as follows: Cytotoxicity against human SMMC7721 cells after 48 hrs by MTT assay. The procedure, abridged: as §1
Another assay concerns A549. Description: Cytotoxicity against human A549 cells after 48 hrs by MTT assay. The procedure, abridged:
as §1

Consider `COc1cc(O)c2c(c1O)C[C@]1(C)O[C@@H]1CC[C@@]1(C)O[C@@H]1C2=O`, for which the IC50 in the assay with HL-60 came to 4 µmol; with MCF7 it was 16.1 µmol; in the assay on SW480, 14.2 µmol; in the assay with SMMC-7721, 11.3 µmol; with A549, 4.2 µmol.

Turning to `COc1cc(O)c2c(c1O)C/C(C)=C\[C@@H](O)C[C@@]1(C)O[C@@H]1C2=O`, the IC50 in the assay on HL-60 was 17.8 µmol; in the assay on MCF7, 21 µmol; in the assay with SW480, 21.1 µmol; with SMMC-7721, 14.9 µmol; in the assay with A549, 6.5 µmol.

`COc1cc(O)c2c(c1O)C/C(C)=C\CC[C@@]1(C)O[C@@H]1C2=O`: the IC50 in the assay with HL-60 is 5.6 µmol; with MCF7, 24.6 µmol; with SW480, above 40 µmol; in the assay with SMMC-7721, 24.7 µmol; with A549, 16.4 µmol.

The record behind these values is ChEMBL document CHEMBL2406936, “Highly oxygenated meroterpenoids from fruiting bodies of the mushroom Tricholoma terreum” (J Nat Prod, 2013).
